Measured values published in ChEMBL document CHEMBL3739387, “Discovery and SAR of Novel and Selective Inhibitors of Urokinase Plasminogen Activator (uPA) with an Imidazo[1,2-a]pyridine Scaffold” (J Med Chem, 2015).
Activity calls are given as the source filed them. No cut-off for these calls is given here.

Columns and labels:
Coagulation factor X [1] = biological target: T1, Coagulation factor X (Homo sapiens, UniProt P00742); experiment: Inhibition of purified human factor 10a using Suc-Ile-Glu(yPip)-GlyArg-pNa-HCl as substrate at 100 uM measured for 5 mins by spectrophotometric assay
T1 sequence (P00742 41-179 limits assumed): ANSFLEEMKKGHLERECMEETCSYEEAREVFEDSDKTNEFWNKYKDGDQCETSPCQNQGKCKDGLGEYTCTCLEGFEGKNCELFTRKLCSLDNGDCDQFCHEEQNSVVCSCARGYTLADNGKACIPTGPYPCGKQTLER
T1 sequence (P00742 235-488 limits assumed): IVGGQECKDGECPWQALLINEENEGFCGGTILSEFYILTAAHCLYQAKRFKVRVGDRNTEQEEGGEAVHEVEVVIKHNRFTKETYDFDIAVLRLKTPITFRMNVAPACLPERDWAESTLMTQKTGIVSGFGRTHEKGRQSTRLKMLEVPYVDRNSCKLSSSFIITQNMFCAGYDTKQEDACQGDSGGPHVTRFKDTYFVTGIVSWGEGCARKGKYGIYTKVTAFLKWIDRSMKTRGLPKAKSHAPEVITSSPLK
How it was run: (§1)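 Purified human factor Xa, substrate Suc-Ile-Glu(γPip)-Gly-Arg-pNA (CS-11(32)) at 411 μM in assay. HEPES pH 8.2. Read at 405 nm for 5 min at 37 °C, duplicate wells.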

Prothrombin [2] = biological target: T2, Prothrombin (Homo sapiens, UniProt P00734); experiment: Inhibition of human plasma thrombin using pyroGlu-Pro-Arg-pNA-HCl as substrate at 100 uM measured for 5 mins by spectrophotometric assay; type: cell-free
How it was run: (§2)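 Thrombin from human plasma with pyroGlu-Pro-Arg-pNA (CS-21(66), Km 400 μM) at 415 μM in assay. 50 mM HEPES pH 8.2. pNA release at 405 nm over 5 min at 37 °C, in duplicate.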

[3] = biological target: T3, Tissue-type plasminogen activator (Homo sapiens, UniProt P00750); experiment: Inhibition of recombinant human tPA using H-D-Ile-Pro-L-Arg-pNA-2HCl as substrate at 100 uM measured for 5 mins by spectrophotometric assay
Target sequence in this assay (P00750 36-562 limits assumed): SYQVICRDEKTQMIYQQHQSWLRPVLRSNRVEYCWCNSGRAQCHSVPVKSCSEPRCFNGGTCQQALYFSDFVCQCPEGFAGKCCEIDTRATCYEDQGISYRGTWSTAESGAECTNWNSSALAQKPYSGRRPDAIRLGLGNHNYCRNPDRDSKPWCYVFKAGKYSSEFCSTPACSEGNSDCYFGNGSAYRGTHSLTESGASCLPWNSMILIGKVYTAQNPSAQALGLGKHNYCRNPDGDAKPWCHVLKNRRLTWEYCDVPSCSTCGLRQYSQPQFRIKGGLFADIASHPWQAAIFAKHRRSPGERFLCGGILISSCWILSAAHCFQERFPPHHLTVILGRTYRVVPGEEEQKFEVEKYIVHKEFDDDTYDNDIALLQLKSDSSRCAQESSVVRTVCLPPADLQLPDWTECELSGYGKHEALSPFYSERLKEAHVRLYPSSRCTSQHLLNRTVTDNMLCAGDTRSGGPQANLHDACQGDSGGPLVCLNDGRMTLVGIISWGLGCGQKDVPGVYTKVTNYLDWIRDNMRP

[4] = biological target: T4, Urokinase-type plasminogen activator (Homo sapiens, UniProt P00749); experiment: Inhibition of human uPA using pyro-Glu-Gly-Arg-pNA as substrate assessed as para-nitroaniline release from substrate measured for 5 mins by spectrophotometric assay
Plasma kallikrein [5] = biological target: T5, Plasma kallikrein (Homo sapiens, UniProt P03952); experiment: Inhibition of human plasma kallikrein using D-Pro-Phe-Arg-pNA-2HCl as substrate at 100 uM measured for 5 mins by spectrophotometric assay; type: cell-free
T5 sequence (P03952 20-390 limits assumed): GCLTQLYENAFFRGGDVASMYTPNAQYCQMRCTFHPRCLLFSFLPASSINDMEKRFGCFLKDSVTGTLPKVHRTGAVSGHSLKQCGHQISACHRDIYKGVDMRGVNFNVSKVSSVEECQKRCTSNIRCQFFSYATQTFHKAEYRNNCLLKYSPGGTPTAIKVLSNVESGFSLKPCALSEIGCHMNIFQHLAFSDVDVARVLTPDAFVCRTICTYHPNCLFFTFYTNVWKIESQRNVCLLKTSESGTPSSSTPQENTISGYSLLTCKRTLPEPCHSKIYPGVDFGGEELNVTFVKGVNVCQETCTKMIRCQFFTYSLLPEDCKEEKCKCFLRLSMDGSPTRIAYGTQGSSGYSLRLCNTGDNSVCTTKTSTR
T5 sequence (P03952 391-638 limits assumed): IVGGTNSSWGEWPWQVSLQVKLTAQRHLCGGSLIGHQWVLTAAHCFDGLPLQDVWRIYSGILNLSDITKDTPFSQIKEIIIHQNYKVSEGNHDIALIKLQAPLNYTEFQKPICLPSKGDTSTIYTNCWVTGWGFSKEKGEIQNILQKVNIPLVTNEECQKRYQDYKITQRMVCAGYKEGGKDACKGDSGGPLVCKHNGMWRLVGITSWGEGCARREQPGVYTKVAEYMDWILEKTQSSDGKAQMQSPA
How it was run: (§3)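 Human plasma kallikrein, chromogenic substrate CS-31(02) (Km 269 μM) at 269 μM in assay. 50 mM HEPES at pH 7.4. Absorbance at 405 nm over 5 min at 37 °C, duplicates.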

[6] = biological target: T6, Coagulation factor VII (Homo sapiens) (UniProt P08709); experiment: Inhibition of purified human factor 7a using MeSO2-Cha-Abu-Arg-pNA as substrate at 100 uM measured for 5 mins by spectrophotometric assay
T6 sequence (whole entry): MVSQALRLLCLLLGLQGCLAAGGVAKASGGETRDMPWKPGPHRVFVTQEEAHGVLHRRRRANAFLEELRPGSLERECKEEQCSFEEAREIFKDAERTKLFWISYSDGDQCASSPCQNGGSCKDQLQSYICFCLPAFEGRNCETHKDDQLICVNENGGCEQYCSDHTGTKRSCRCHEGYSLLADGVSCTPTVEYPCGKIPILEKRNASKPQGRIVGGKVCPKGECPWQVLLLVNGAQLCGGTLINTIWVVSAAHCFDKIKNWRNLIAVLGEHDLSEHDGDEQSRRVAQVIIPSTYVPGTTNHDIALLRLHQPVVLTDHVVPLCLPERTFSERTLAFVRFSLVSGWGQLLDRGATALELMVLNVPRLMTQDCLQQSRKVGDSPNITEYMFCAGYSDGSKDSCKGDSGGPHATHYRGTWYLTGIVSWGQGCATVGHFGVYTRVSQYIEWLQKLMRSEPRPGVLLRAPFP
How it was run: (§4)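 Purified human plasma FVIIa with tissue factor (Innovin) present. MeSO2-Cha-Abu-Arg-pNA at 800 μM in assay. Buffer 50 mM HEPES pH 7.5, 100 mM NaCl, 5 mM CaCl2, 0.1% BSA.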

Bos taurus = species on record: Bos taurus; experiment: Inhibition of bovine pancreatic trypsin using Na-benzoyl-D,L-Arg-pNA-HCl as substrate at 100 uM measured for 5 mins by spectrophotometric assay
Plasminogen [7] = biological target: T7, Plasminogen (Homo sapiens, UniProt P00747); experiment: Inhibition of human plasma plasmin using pyroGlu-Pro-Arg-pNA-HCl as substrate at 100 uM measured for 5 mins by spectrophotometric assay; type: cell-free
T7 sequence (P00747 97-580 limits assumed): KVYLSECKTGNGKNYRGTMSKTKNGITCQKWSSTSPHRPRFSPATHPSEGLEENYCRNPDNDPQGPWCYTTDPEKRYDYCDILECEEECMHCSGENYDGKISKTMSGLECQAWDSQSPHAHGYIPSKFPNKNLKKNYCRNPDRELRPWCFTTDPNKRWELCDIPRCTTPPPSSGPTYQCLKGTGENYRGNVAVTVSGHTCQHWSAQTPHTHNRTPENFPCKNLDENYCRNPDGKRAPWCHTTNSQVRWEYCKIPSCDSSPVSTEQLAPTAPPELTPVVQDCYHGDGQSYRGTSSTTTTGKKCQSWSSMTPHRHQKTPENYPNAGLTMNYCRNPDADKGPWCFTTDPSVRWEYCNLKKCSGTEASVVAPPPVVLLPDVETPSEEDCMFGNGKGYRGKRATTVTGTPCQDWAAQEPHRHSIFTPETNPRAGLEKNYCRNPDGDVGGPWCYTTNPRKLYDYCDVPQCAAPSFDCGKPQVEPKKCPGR
T7 sequence (P00747 581-810 limits assumed): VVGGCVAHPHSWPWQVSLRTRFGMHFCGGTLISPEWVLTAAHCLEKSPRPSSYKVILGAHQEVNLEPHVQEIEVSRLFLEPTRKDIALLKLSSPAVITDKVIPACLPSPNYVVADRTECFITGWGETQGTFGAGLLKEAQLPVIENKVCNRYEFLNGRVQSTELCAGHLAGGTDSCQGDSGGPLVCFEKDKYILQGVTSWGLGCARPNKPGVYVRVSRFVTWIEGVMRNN
How it was run: (§5)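 Plasmin purified from human plasma. Substrate pyroGlu-Pro-Arg-pNA (CS-21(66), Km 400 μM) at 400 μM in assay. HEPES pH 7.0, 37 °C, absorbance at 405 nm followed for 5 min, duplicates.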

Coagulation factor X [8] = biological target: T1, Coagulation factor X; experiment: Inhibition of purified human factor 10a using Suc-Ile-Glu(gammaPip)-GlyArg-pNa-HCl as substrate measured for 5 mins by spectrophotometric assay; how it was run: as §1
[9] = biological target: T4, Urokinase-type plasminogen activator; experiment: Tight binding inhibition of human uPA using pyro-Glu-Gly-Arg-pNA as substrate assessed as para-nitroaniline release from substrate measured for 5 mins by spectrophotometry based enzyme kinetics assay
[10] = biological target: T4, Urokinase-type plasminogen activator; experiment: Reversible inhibition of human uPA using pyro-Glu-Gly-Arg-pNA as substrate assessed as para-nitroaniline release from substrate measured for 5 mins by spectrophotometry based enzyme kinetics assay
[11] = biological target: T4, Urokinase-type plasminogen activator; experiment: Slow dissociating inhibition of human uPA using pyro-Glu-Gly-Arg-pNA as substrate assessed as para-nitroaniline release from substrate measured for 5 mins by spectrophotometry based enzyme kinetics assay
Plasma kallikrein [12] = biological target: T5, Plasma kallikrein; experiment: Inhibition of human plasma kallikrein using D-Pro-Phe-Arg-pNA-2HCl as substrate measured for 5 mins by spectrophotometric assay; type: cell-free; how it was run: as §3
[13] = Inhibition of bovine pancreatic trypsin using Nalpha-benzoyl-D,L-Arg-pNA-HCl as substrate measured for 5 mins by spectrophotometric assay; set-up: species or system Bos taurus
Plasminogen [14] = biological target: T7, Plasminogen; experiment: Inhibition of human plasma plasmin using pyroGlu-Pro-Arg-pNA-HCl as substrate measured for 5 mins by spectrophotometric assay; type: cell-free; how it was run: as §5
[15] = biological target: T3, Tissue-type plasminogen activator; experiment: Inhibition of recombinant human tPA using H-D-Ile-Pro-L-Arg-pNA-2HCl as substrate measured for 5 mins by spectrophotometric assay
Target sequence in this assay (P00750 whole entry): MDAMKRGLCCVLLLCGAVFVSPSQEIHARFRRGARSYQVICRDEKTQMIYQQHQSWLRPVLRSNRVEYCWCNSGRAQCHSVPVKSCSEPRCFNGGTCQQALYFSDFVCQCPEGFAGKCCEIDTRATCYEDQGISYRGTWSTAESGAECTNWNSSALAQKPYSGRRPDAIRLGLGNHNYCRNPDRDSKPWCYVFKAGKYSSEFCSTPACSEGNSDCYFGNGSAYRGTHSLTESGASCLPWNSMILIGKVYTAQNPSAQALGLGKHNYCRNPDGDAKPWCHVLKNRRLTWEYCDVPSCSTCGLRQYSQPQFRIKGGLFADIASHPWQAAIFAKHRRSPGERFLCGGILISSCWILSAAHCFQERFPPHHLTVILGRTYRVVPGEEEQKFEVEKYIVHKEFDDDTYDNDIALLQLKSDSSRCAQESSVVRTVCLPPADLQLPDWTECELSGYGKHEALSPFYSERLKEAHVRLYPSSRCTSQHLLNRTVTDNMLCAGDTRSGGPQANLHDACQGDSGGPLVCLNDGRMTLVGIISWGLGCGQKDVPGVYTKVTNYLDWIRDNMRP

Prothrombin [16] = biological target: T2, Prothrombin; experiment: Inhibition of human plasma thrombin using pyroGlu-Pro-Arg-pNA-HCl as substrate measured for 5 mins by spectrophotometric assay; type: cell-free; how it was run: as §2
[17] = biological target: T4, Urokinase-type plasminogen activator; experiment: Inhibition of human uPA
Homo sapiens [18] = species on record: Homo sapiens; experiment: Selectivity index, ratio of IC50 for recombinant human tPA to IC50 for human uPA
Homo sapiens [19] = species on record: Homo sapiens; experiment: Selectivity index, ratio of IC50 for human plasma plasmin to IC50 for human uPA
Homo sapiens [20] = species on record: Homo sapiens; experiment: Selectivity index, ratio of IC50 for purified human factor 10a to IC50 for human uPA
Homo sapiens [21] = species on record: Homo sapiens; experiment: Selectivity index, ratio of IC50 for purified human factor 7a to IC50 for human uPA
Homo sapiens [22] = species on record: Homo sapiens; experiment: Selectivity index, ratio of IC50 for human plasma kallikrein to IC50 for human uPA
Coagulation factor VII = biological target: T8, Coagulation factor VII (Homo sapiens, UniProt P08709); experiment: Inhibition of purified human factor 7a using MeSO2-Cha-Abu-Arg-pNA as substrate measured for 5 mins by spectrophotometric assay; how it was run: as §4
T8 sequence (P08709 whole entry): T6 sequence (whole entry)

Homo sapiens [23] = species on record: Homo sapiens; experiment: Selectivity index, ratio of IC50 for human plasma thrombin to IC50 for human uPA
[24] = Selectivity index, ratio of IC50 for bovine pancreatic trypsin to IC50 for human uPA

| Compound | inhibition (Coagulation factor X [1]) | inhibition (Prothrombin [2]) | inhibition [3] | IC50 [4] | inhibition (Plasma kallikrein [5]) | inhibition [6] | inhibition (Bos taurus) | inhibition (Plasminogen [7]) | IC50 (Coagulation factor X [8]) | inhibition [9] | inhibition [10] | inhibition [11] | IC50 [13] | further results |
| --- | --- | --- | --- | --- | --- | --- | --- | --- | --- | --- | --- | --- | --- | --- |
| N=C(N)Nc1ccc(CNc2c(-c3cccnc3)nc3ccccn23)cc1 | 24.6% | 6.6% | 9.4% | 250 µM | 0% | 0% | 3.3% | 0% | – | – | – | – | – | – |
| N=C(N)Nc1ccc(CNc2cnc3cc(C(=O)NCCO)ccn23)cc1 | – | 4.7% | 0% | 0.366 µM | 0% | 5% | 43.3% | 15.6% | 51.6 µM | Active | Active | Active | – | – |
| N=C(N)Nc1ccc(CNc2cnc3cc(C(=O)NC4CCCC4)ccn23)cc1 | 47.8% | 17.8% | 11.2% | 0.174 µM | 0% | 4% | 37.1% | 0% | – | Active | Active | Active | – | – |
| N=C(N)Nc1ccccc1 | 0% | 0% | 0% | – | 0% | 0% | 38.8% | 0% | – | – | – | – | – | – |
| CCOC(=O)c1ccc(OC(=O)CCCCCNC(=N)N)cc1 [GABEXATE] | – | – | – | 0.431 µM | – | – | – | – | 4.61 µM | – | – | – | 7.12 µM | IC50 (Plasma kallikrein [12]): 1.35 µM; IC50 (Plasminogen [14]): 1.55 µM; IC50 [15]: 15.4 µM; IC50 (Prothrombin [16]): 0.687 µM |
| N=C(N)c1ccc(CNC(=O)[C@H](CO)NC(=O)[C@@H](CO)NS(=O)(=O)Cc2ccccc2)cc1 | – | – | – | – | – | – | – | – | – | – | – | – | – | Ki [17]: 0.02 µM |
| N=C(N)Nc1ccc(CNc2cnc3cc(C(=O)NC4CC4)ccn23)cc1 | 45.4% | 8% | 0% | 0.184 µM | 0% | 2.6% | 46% | 3.3% | – | Active | Active | Active | – | – |
| N=C(N)Nc1ccc(CNc2cnc3ccccn23)cc1 | 42% | 23% | 33.6% | 9.04 µM | 39.4% | 2.5% | – | 29.8% | – | – | – | – | 115 µM | – |
| N=C(N)c1ccc(/C=C2/N=C(c3ccccc3)OC2=O)cc1 | – | – | – | 8.67 µM | – | 0% | – | – | 6.47 µM | – | – | – | 3.18 µM | IC50 (Plasma kallikrein [12]): 1.34 µM; IC50 (Plasminogen [14]): 0.34 µM; IC50 [15]: 68.5 µM; IC50 (Prothrombin [16]): 56.1 µM |
| N=C(N)Nc1ccc(CNc2cnc3cc(C(=O)NCc4ccc(F)cc4)ccn23)cc1 | 45.7% | 19.5% | 11.9% | 0.254 µM | 0% | 4.2% | 43.2% | 8.3% | – | Active | Active | Active | – | – |
| CN1CCN(CCNC(=O)c2ccn3c(NCc4ccc(NC(=N)N)cc4)cnc3c2)CC1 | 12.2% | 6.6% | 2.8% | 0.404 µM | 0% | 2% | 32% | 0% | – | Active | Active | Active | – | – |
| CCCCNC(=O)c1ccn2c(NCc3ccc(NC(=N)N)cc3)cnc2c1 | 41.8% | 19.2% | 8% | 0.097 µM | 2.8% | 1.4% | 42.7% | 13.6% | > 100 µM | Active | Active | Active | > 100 µM | IC50 (Plasma kallikrein [12]): > 100 µM; Ratio IC50 (Homo sapiens [18]): > 1000; IC50 (Plasminogen [14]): > 100 µM; IC50 [15]: > 100 µM; Ratio IC50 (Homo sapiens [19]): > 1000; Ratio IC50 (Homo sapiens [20]): > 1000; Ratio IC50 (Homo sapiens [21]): > 1000; Ratio IC50 (Homo sapiens [22]): > 1000; IC50 (Prothrombin [16]): > 100 µM; IC50 (Coagulation factor VII): > 100 µM; Ratio IC50 (Homo sapiens [23]): > 1000; Ratio IC50 [24]: > 1000 |
| N=C(N)NC(=O)c1nc(Cl)c(N)nc1N [AMILORIDE] | 3.5% | 5.2% | 1% | – | 0% | 7.4% | – | 0% | – | – | – | – | 31.8 µM | – |
